pIC50: −log10 of the molar value.

One may read the pIC50 as the negative decadic logarithm of the IC50, by convention in mol/L.

This test has as its system HeLa. Kind of test: Antiproliferative activity against human HeLa cells assessed as inhibition of cell growth incubated for 24 hrs by MTT assay. Type of test: functional, cell-based. In short, it runs like this: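 Cells kept in DMEM with 10% FBS and 1% antibiotic-antimycotic at 37 °C and 5% CO2. Seeded at 8 × 10^3 cells per 100 μL and left 24 h, then exposed 24 h to 5, 10, 20, 50 or 100 μM. MTT at 0.5 mg/mL in HBSS was added for 2–4 h at 37 °C in the dark. Formazan was dissolved in DMSO, A570 was read, and IC50 was derived.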
On the technique in general: Tetrazolium dyes change colour on reduction, which living cells bring about.

On to `C[C@@H](C[C@@H](O)[C@@H](O)C(C)(C)O)[C@@H]1CC[C@]2(C)C3=CC[C@H]4C(C)(C)C(=O)CC[C@]4(C)[C@H]3CC[C@@]12C`, for which the pIC50 was 4.29. Consider `C[C@@H](C[C@@H](O)[C@H](O)C(C)(C)O)[C@@H]1CC[C@]2(C)C3=CC[C@H]4C(C)(C)C(=O)CC[C@]4(C)[C@H]3CC[C@@]12C`, for which the negative-log IC50 (pIC50) is less than 4.00.
